In the array DNA melting data of Ke et al. (doi:10.1101/2024.01.08.574731):

How the values were obtained:
[1] = folding enthalpy; higher = less favourable; fluorescence melt of hairpins on a sequencing array, two-state fit; conditions: sodium 0.088 M
Procedure, shortened: (§1)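 To match UV melts, fitted temperatures were raised by 9.35 °C. These fits were bootstrapped two-state models that gave melting temperature and folding enthalpy, combined by inverse variance over four replicates. The input was normalised Cy3 fluorescence of library hairpins with annealed Cy3 and quencher oligos on a sequenced MiSeq flow cell, imaged in 50 mM Na-HEPES pH 8.0, 25 mM NaCl in 2.5 °C steps up to 60 °C.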

[2] = melting temperature; fluorescence melt of hairpins on a sequencing array, two-state fit, raised by 9.35 °C to match UV melts; conditions: sodium 0.088 M
Procedure, shortened: as §1

Sequence: GGCCACCGAAAGGTCGCC (((.(((....))).)))
- folding enthalpy [1]: -49.2 kcal/mol
- Tm [2]: 53.3 °C

Sequence: GGCCACCGAAAGGTTGCC (((.(((....))).)))
- folding enthalpy [1]: -44.3 kcal/mol
- Tm [2]: 58.1 °C

Sequence: GGCCACGAAAGTGATGCC ((((((....)))..)))
- folding enthalpy [1]: -27.6 kcal/mol
- Tm [2]: 51 °C

Sequence: GGCCACGAAAGTGCAGCC ((((((....)))..)))
- folding enthalpy [1]: -19.9 kcal/mol
- Tm [2]: 49.9 °C

Sequence: GGCCACGAAAGTGTAGCC ((((((....)))..)))
- folding enthalpy [1]: -25 kcal/mol
- Tm [2]: 53.1 °C

Sequence: GGCCACGAAAGTGTCGCC ((((((....)))..)))
- folding enthalpy [1]: -21.3 kcal/mol
- Tm [2]: 50 °C

Sequence: GGCCACGGAAACACGGCC ((((..(....)..))))
- folding enthalpy [1]: -32.5 kcal/mol
- Tm [2]: 47.8 °C

Sequence: GGCCACGGAAACGCGGCC ((((.((....)).))))
- folding enthalpy [1]: -40.4 kcal/mol
- Tm [2]: 66.5 °C

Sequence: GGCCACGGAAACGTAGCC (((.(((....))).)))
- folding enthalpy [1]: -28 kcal/mol
- Tm [2]: 50.8 °C

Sequence: GGCCACGGAAACGTGGTC (.(((((....))))).)
- folding enthalpy [1]: -25.7 kcal/mol
- Tm [2]: 64.9 °C

Sequence: GGCCAGCGAAAGCTAGCC (((.(((....))).)))
- folding enthalpy [1]: -29.6 kcal/mol
- Tm [2]: 56.4 °C

Sequence: GGCCAGTCGAAAGACGCC (((..(((....))))))
- folding enthalpy [1]: -18.2 kcal/mol
- Tm [2]: 50.1 °C

Sequence: GGCCATCGAAAGATGCC (((.(((....))))))
- folding enthalpy [1]: -19.8 kcal/mol
- Tm [2]: 54.9 °C

Sequence: GGCCATGGAAACACGGCC ((((.((....)).))))
- folding enthalpy [1]: -45.4 kcal/mol
- Tm [2]: 51.7 °C

Sequence: GGCCCAACGAAAGTTGCC (((..(((....))))))
- folding enthalpy [1]: -13.9 kcal/mol
- Tm [2]: 32.5 °C

Sequence: GGCCCACGAAAGTGGCC (((.(((....))))))
- folding enthalpy [1]: -17.8 kcal/mol
- Tm [2]: 65.4 °C

Sequence: GGCCCAGCGAAAGCTGCC (((..(((....))))))
- folding enthalpy [1]: -8.49 kcal/mol
- Tm [2]: 36 °C

Sequence: GGCCCAGGAAACCGGACC ((.((.(....).)).))
- folding enthalpy [1]: -27.4 kcal/mol
- Tm [2]: 33.5 °C

Sequence: GGCCCAGGAAACCGGGCC (((((.(....).)))))
- folding enthalpy [1]: -42.2 kcal/mol
- Tm [2]: 63.5 °C

Sequence: GGCCCCGAAAGGGATGCC ((((((....)))..)))
- folding enthalpy [1]: -22.2 kcal/mol
- Tm [2]: 56.8 °C

Sequence: GGCCCCGAAAGGGCTGCC ((((((....)))..)))
- folding enthalpy [1]: -15.1 kcal/mol
- Tm [2]: 68.2 °C

Sequence: GGCCCCGGAAACAGGGCC (((((.(....).)))))
- folding enthalpy [1]: -43.7 kcal/mol
- Tm [2]: 58.2 °C

Sequence: GGCCCCGGAAACGGAGCC (((.(((....))).)))
- folding enthalpy [1]: -31.1 kcal/mol
- Tm [2]: 56.6 °C

Sequence: GGCCCGCCGAAAGGCGCC (((..(((....))))))
- folding enthalpy [1]: -7.51 kcal/mol
- Tm [2]: 38 °C

Sequence: GGCCCGGGAAACCGGACC ((.((((....)))).))
- folding enthalpy [1]: -29.3 kcal/mol
- Tm [2]: 57.5 °C

Sequence: GGCCCTCGAAAGAGCGCC (((.(((....))).)))
- folding enthalpy [1]: -35.2 kcal/mol
- Tm [2]: 51.6 °C

Sequence: GGCCCTCGAAAGAGGCC (((.(((....))))))
- folding enthalpy [1]: -21.3 kcal/mol
- Tm [2]: 58.4 °C

Sequence: GGCCCTGGAAACAGGACC ((.((((....)))).))
- folding enthalpy [1]: -35.3 kcal/mol
- Tm [2]: 51 °C

Sequence: GGCCGAGGAAACCCAGCC (((.(.(....).).)))
- folding enthalpy [1]: -11.8 kcal/mol
- Tm [2]: 29.6 °C

Sequence: GGCCGCCCGAAAGGGGCC (((..(((....))))))
- folding enthalpy [1]: -15 kcal/mol
- Tm [2]: 62 °C

Sequence: GGCCGCCGAAAGGCGCC (((.(((....))))))
- folding enthalpy [1]: -12.8 kcal/mol
- Tm [2]: 68.2 °C

Sequence: GGCCGCGAAAGCGGGGCC ((((((....)))..)))
- folding enthalpy [1]: -12.7 kcal/mol
- Tm [2]: 63.6 °C

Sequence: GGCCGCGAAAGCGTCGCC ((((((....)))..)))
- folding enthalpy [1]: -16.7 kcal/mol
- Tm [2]: 55.9 °C

Sequence: GGCCGGCGAAAGCCGCC (((.(((....))))))
- folding enthalpy [1]: -12 kcal/mol
- Tm [2]: 65.3 °C

Sequence: GGCCGTCGAAAGACCGCC (((.(((....))).)))
- folding enthalpy [1]: -42.5 kcal/mol
- Tm [2]: 53 °C

Sequence: GGCCTACGAAAGTACGCC (((.(((....))).)))
- folding enthalpy [1]: -26.4 kcal/mol
- Tm [2]: 47.4 °C

Sequence: GGCCTAGAAATAGGCC ((((((....))))))
- folding enthalpy [1]: -34.9 kcal/mol
- Tm [2]: 62.8 °C

Sequence: GGCCTAGGAAACCAGGCC (((((.(....).)))))
- folding enthalpy [1]: -49.6 kcal/mol
- Tm [2]: 53.9 °C

Sequence: GGCCTAGGAAACTAGGCC (((((((....)))))))
- folding enthalpy [1]: -32.8 kcal/mol
- Tm [2]: 68.6 °C

Sequence: GGCCTCACGAAAGTGGCC (((..(((....))))))
- folding enthalpy [1]: -21.9 kcal/mol
- Tm [2]: 53.7 °C

Sequence: GGCCTCGAAAGAGCAGCC ((((((....)))..)))
- folding enthalpy [1]: -22.3 kcal/mol
- Tm [2]: 47.6 °C

Sequence: GGCCTCGAAAGAGTGGCC ((((((....)))..)))
- folding enthalpy [1]: -36.6 kcal/mol
- Tm [2]: 54.4 °C

Sequence: GGCCTCGGAAACGGGGCC ((((.((....)).))))
- folding enthalpy [1]: -35.3 kcal/mol
- Tm [2]: 66.6 °C

Sequence: GGCCTCGGAAACGGGGTC (.((.((....)).)).)
- folding enthalpy [1]: -37.2 kcal/mol
- Tm [2]: 48.6 °C

Sequence: GGCCTGGGAAACCGGGTC (.((.((....)).)).)
- folding enthalpy [1]: -27.7 kcal/mol
- Tm [2]: 49 °C

Sequence: GGCCTGGGAAACTAGGCC (((((.(....).)))))
- folding enthalpy [1]: -49.7 kcal/mol
- Tm [2]: 59.2 °C

Sequence: GGCCTTCGAAAGAACGCC (((.(((....))).)))
- folding enthalpy [1]: -30.7 kcal/mol
- Tm [2]: 44.4 °C

Sequence: GGCCTTGGAAACAAGACC ((.((((....)))).))
- folding enthalpy [1]: -29.1 kcal/mol
- Tm [2]: 44.7 °C

Sequence: GGCGAAGGAAACCTCGCC (((((.(....).)))))
- folding enthalpy [1]: -46.7 kcal/mol
- Tm [2]: 55.3 °C

Sequence: GGCGAAGGAAACTCCGCC ((((.((....)).))))
- folding enthalpy [1]: -34.4 kcal/mol
- Tm [2]: 51.1 °C

Sequence: GGCGAAGGAAACTTCACC ((.((((....)))).))
- folding enthalpy [1]: -32.8 kcal/mol
- Tm [2]: 42.6 °C

Sequence: GGCGAAGGAAACTTTGCC (((.(((....))).)))
- folding enthalpy [1]: -35.8 kcal/mol
- Tm [2]: 53.2 °C

Sequence: GGCGAATCGAAAGATGCC (((..(((....))))))
- folding enthalpy [1]: -22.5 kcal/mol
- Tm [2]: 46.1 °C

Sequence: GGCGACACGAAAGTGGCC (((..(((....))))))
- folding enthalpy [1]: -15.1 kcal/mol
- Tm [2]: 53.1 °C

Sequence: GGCGACGAAAGTCACGCC ((((((....)))..)))
- folding enthalpy [1]: -27.4 kcal/mol
- Tm [2]: 54.1 °C

Sequence: GGCGACGAAAGTCCGCC ((((((....))).)))
- folding enthalpy [1]: -32.2 kcal/mol
- Tm [2]: 63.6 °C

Sequence: GGCGACGAAAGTCGTGCC ((((((....)))..)))
- folding enthalpy [1]: -12.7 kcal/mol
- Tm [2]: 51.2 °C

Sequence: GGCGACGAAAGTCTGCC ((((((....))).)))
- folding enthalpy [1]: -36.6 kcal/mol
- Tm [2]: 59.2 °C

Sequence: GGCGACGGAAACGCCACC ((.(.((....)).).))
- folding enthalpy [1]: -16.9 kcal/mol
- Tm [2]: 46 °C

Sequence: GGCGAGGGAAACCCCGCC ((((.((....)).))))
- folding enthalpy [1]: -46.8 kcal/mol
- Tm [2]: 57.9 °C

Sequence: GGCGATCGAAAGATGGCC (((.(((....))).)))
- folding enthalpy [1]: -47.6 kcal/mol
- Tm [2]: 57.6 °C

Sequence: GGCGATGGAAACACCGCC ((((.((....)).))))
- folding enthalpy [1]: -51.7 kcal/mol
- Tm [2]: 54 °C

Sequence: GGCGATGGAAACGTCGCC (((((.(....).)))))
- folding enthalpy [1]: -48.7 kcal/mol
- Tm [2]: 64.6 °C

Sequence: GGCGATGGAAACGTCGTC (.(((.(....).))).)
- folding enthalpy [1]: -39.5 kcal/mol
- Tm [2]: 46.2 °C

Sequence: GGCGATGGAAACGTTGCC (((.(.(....).).)))
- folding enthalpy [1]: -37.6 kcal/mol
- Tm [2]: 44.9 °C

Sequence: GGCGCACCGAAAGGTGCC (((..(((....))))))
- folding enthalpy [1]: -6.69 kcal/mol
- Tm [2]: 47.5 °C

Sequence: GGCGCAGGAAACTGCACC ((.((((....)))).))
- folding enthalpy [1]: -29.9 kcal/mol
- Tm [2]: 54.4 °C

Sequence: GGCGCATCGAAAGATGCC (((..(((....))))))
- folding enthalpy [1]: -9.42 kcal/mol
- Tm [2]: 45.2 °C
